{
  "source": "paper PMC5669264",
  "about": "(Journal of medicinal chemistry, 2017)",
  "key": {"[1]": {"test_system": "formalin-induced nociceptive behavior", "conditions": "cited from earlier work; for effect on second phase of formalin test in presence of A1AR antagonist 29: with 29 (DPCPX) 3 mg/kg ip"}, "hA1AR": {"biological_target": "T1, hA1AR (Homo sapiens, UniProt P30542)", "T1 sequence (P30542 1-326)": "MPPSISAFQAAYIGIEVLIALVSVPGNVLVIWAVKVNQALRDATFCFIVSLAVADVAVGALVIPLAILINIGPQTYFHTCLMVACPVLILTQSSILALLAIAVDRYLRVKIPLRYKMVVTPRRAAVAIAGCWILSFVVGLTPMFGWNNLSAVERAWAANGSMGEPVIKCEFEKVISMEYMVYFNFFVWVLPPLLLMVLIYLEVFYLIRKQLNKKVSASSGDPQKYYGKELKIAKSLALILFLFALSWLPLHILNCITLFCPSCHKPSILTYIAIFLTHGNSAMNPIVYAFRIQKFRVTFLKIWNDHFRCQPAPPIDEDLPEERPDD", "conditions": "cited from earlier work"}, "[2]": {"test_system": "formalin-induced nociceptive behavior", "assay": "Formalin test", "type": "in vivo", "conditions": "mice; for effect of the combination of 28 and 31 in formalin test: 28 1 mg/kg ip + 31 1 mg/kg ip"}, "mouse A1AR": {"test_system": "mouse A1AR", "conditions": "cited from earlier work"}, "A2B ARs [3]": {"biological_target": "T2, A2B ARs (Homo sapiens, UniProt P29275)", "T2 sequence (P29275 1-332)": "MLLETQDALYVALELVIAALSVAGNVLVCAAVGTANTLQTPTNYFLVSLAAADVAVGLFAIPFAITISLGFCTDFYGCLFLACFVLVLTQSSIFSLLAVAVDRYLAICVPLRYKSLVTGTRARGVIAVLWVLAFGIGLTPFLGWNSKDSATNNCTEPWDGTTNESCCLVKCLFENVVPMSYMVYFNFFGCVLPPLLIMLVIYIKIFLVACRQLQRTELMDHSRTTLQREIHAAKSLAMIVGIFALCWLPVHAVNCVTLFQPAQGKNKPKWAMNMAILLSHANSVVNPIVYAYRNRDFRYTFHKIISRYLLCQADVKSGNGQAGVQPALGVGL", "assay": "Stimulation of adenylyl cyclase activity", "type": "biochemical", "method_in_brief": "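Crude membranes came from CHO cells stably transfected with human A2B receptor, from a single high-speed spin. They were resuspended in 50 mM Tris/HCl, pH 7.4, and used immediately. Stimulation of adenylyl cyclase activity gave agonist EC50. […] Values are geometric means with 95% confidence intervals (n ≥ 3).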"}, "A2B ARs [4]": {"biological_target": "T2, A2B ARs", "conditions": "hA2B; ref Petrelli et al.[7]; cited from earlier work"}, "hA2A receptor": {"biological_target": "hA2A receptor (Homo sapiens, UniProt P29274)", "sequence (P29274 whole entry)": "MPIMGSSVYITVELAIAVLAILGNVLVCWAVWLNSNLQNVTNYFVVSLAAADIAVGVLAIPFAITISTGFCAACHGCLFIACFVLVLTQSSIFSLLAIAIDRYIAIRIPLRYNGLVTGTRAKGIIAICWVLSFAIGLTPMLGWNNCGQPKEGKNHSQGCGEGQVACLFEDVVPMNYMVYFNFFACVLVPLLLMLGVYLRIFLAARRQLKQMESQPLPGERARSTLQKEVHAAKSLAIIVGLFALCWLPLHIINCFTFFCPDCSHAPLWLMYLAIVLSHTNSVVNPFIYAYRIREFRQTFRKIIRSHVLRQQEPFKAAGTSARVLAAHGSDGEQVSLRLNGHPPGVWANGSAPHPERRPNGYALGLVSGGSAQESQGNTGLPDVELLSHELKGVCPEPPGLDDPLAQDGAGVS", "conditions": "ref Petrelli et al.[7]; cited from earlier work"}},
  "note": "“Also recorded” adds a separate entry of the source. Where two headings read alike, the source gives them in different places.",
  "data": [
    {"molecule": "O[C@@H]1[C@H](O)[C@@H](CCl)O[C@H]1n1cnc2c(NC3C[C@@H]4CC[C@@H]3C4)ncnc21", "note": "(mixture of isomers) [Compound 28, 5′-chloro-5′-deoxy-N^6-(±)-endo-norborn-2-yl)adenosine]", "values": [
      {"measurement": "effect on second phase of formalin-induced hyperalgesia", "setting": "[1]; 1–2 mg/kg ip", "value": "inhibited the second phase of formalin-induced hyperalgesia in a dose-dependent manner"},
      {"measurement": "effect on second phase of formalin test in presence of A1AR antagonist 29", "setting": "[1]", "value": "blocked"},
      {"measurement": "selectivity hA1AR vs hA3AR", "setting": "hA1AR", "value": "~ 2600 fold"},
      {"measurement": "effect of the combination of 28 and 31 in formalin test", "setting": "[2]", "value": "showed greater effects when combined in reducing both the first and the second phases of formalin test"},
      {"measurement": "selectivity mouse A1AR vs A3AR", "setting": "mouse A1AR", "value": "~ 10 000 fold"}
    ]},
    {"molecule": "CCn1nnc([C@H]2O[C@@H](n3cnc4c(NC5CC5)ncnc43)C(O)C2O)n1", "note": "(stereo in doubt) [Compound 1, (2R,3S,4R,5R)-2-(6-(Cyclopropylamino)-9H-purin-9-yl)-5-(2-ethyl-2H-tetrazol-5-yl)tetrahydrofuran-3,4-diol]", "values": [
      {"measurement": "functional behaviour at hA2B receptor", "setting": "A2B ARs [3]", "value": "partial A2BAR agonists"}
    ]},
    {"molecule": "CCn1nnc([C@H]2O[C@@H](n3cnc4c(NCC5CC5)ncnc43)C(O)C2O)n1", "note": "(stereo in doubt) [Compound 3, (2R,3S,4R,5R)-2-(6-((Cyclopropylmethyl)amino)-9H-purin-9-yl)-5-(2-ethyl-2H-tetrazol-5-yl)tetrahydrofuran-3,4-diol]", "values": [
      {"measurement": "functional behaviour at hA2B receptor", "setting": "A2B ARs [3]", "value": "partial A2BAR agonists"}
    ]},
    {"molecule": "CCn1nnc([C@H]2O[C@@H](n3cnc4c(NCc5cccc(F)c5)ncnc43)C(O)C2O)n1", "note": "(stereo in doubt) [Compound 9, (2R,3R,4S,5R)-2-(2-Ethyl-2H-tetrazol-5-yl)-5-(6-((3-fluorobenzyl)amino)-9H-purin-9-yl)tetrahydrofuran-3,4-diol]", "values": [
      {"measurement": "functional behaviour at hA2B receptor", "setting": "A2B ARs [3]", "value": "partial A2BAR agonists"}
    ]},
    {"molecule": "CCn1nnc([C@H]2O[C@@H](n3cnc4c(NCc5cccc(Cl)c5)ncnc43)C(O)C2O)n1", "note": "(stereo in doubt) [Compound 11, (2R,3S,4R,5R)-2-(6-((3-Chlorobenzyl)amino)-9H-purin-9-yl)-5-(2-ethyl-2H-tetrazol-5-yl)tetrahydrofuran-3,4-diol]", "values": [
      {"measurement": "effect on formalin-induced nociceptive behavior", "setting": "[2]; 0.5–1.0 mg/kg ip, 10 min before formalin, P < 0.005", "value": "reduced the late nociceptive behavior induced by formalin in a dose-dependent manner"}
    ]},
    {"molecule": "CCn1nnc([C@H]2O[C@@H](n3cnc4c(NC)nc(Cl)nc43)[C@H](O)[C@@H]2O)n1", "note": "[Compound 23]", "values": [
      {"measurement": "efficacy (pag, partial agonist % efficacy) A2B", "setting": "A2B ARs [4]", "value": 75, "unit": "%"}
    ]},
    {"molecule": "CCn1nnc([C@H]2O[C@@H](n3cnc4c(NCc5cccc(I)c5)nc(Cl)nc43)[C@H](O)[C@@H]2O)n1", "note": "[Compound 26]", "values": [
      {"measurement": "efficacy (pag, partial agonist % efficacy) A2B", "setting": "A2B ARs [4]", "value": 76, "unit": "%"},
      {"measurement": "effect on formalin-induced nociceptive behavior", "setting": "[2]; highest dose tested 1 mg/kg ip, 10 min before formalin", "value": "inactive"},
      {"measurement": "efficacy (pag, partial agonist % efficacy) A2A", "setting": "hA2A receptor", "value": 75, "unit": "%"}
    ]},
    {"molecule": "C[C@@]1(O)[C@H](O)[C@@H](CO)O[C@H]1n1cnc2c(NC3CCCC3)nc(Cl)nc21", "note": "[Compound 27, 2-chloro-2′-C-methyl-N^6-cyclopentyladenosine]", "values": [
      {"measurement": "effect on second phase of formalin-induced hyperalgesia", "setting": "[1]; 2.5–5 mg/kg ip", "value": "inhibited the second phase of formalin-induced hyperalgesia in a dose-dependent manner"},
      {"measurement": "effect on second phase of formalin test in presence of A1AR antagonist 29", "setting": "[1]", "value": "blocked"}
    ]},
    {"molecule": "CNC(=O)[C@H]1O[C@@H](n2cnc3c(NCc4cccc(I)c4)nc(Cl)nc32)[C@H](O)[C@@H]1O", "note": "[Compound 31, 2-chloro-N^6-(3-iodobenzyl)-5′-N-methylcarboxamidoadenosine]", "values": [
      {"measurement": "effect of the combination of 22 and 31 in formalin test", "setting": "[2]; 22 0.3 mg/kg ip + 31 1 mg/kg ip, 10 min before formalin, P < 0.005", "value": "completely erased the second phase and reduced the first phase of formalin-induced nociceptive behavior; also recorded: reduced completely the nocifensive behavior in both the first and the second phases of formalin test"},
      {"measurement": "effect of the combination of 28 and 31 in formalin test", "setting": "[2]", "value": "showed greater effects when combined in reducing both the first and the second phases of formalin test"}
    ]}
  ]
}
